Only a selection was taken, and hits are over-represented in it overall.
UPR CHOP act – apoptotic UPR (CHOP) activation | 330,000 compounds, 0.34% hits | CHO-CHOP luciferase reporter, luminescence; percent of tunicamycin response over DMSO baseline | activation, % at 10 µM;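 active means at 10 µM dose, activation of 40% or more, normalized to positive control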;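 further: 100% = tunicamycin at 10 µg/mL and 0% = DMSO alone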
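System: CHO-CHOP luciferase reporter cell line | Buffer or medium: F12 medium containing 10% fetal bovine serum | Doses: One dose, 10 µM in 0.5% DMSO | Times: 6 h compound exposure at 37 °C after overnight seeding | Signal: Luciferase luminescence | Read-out: % activation vs tunicamycin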
XBP1 UPR activ – adaptive UPR (XBP1) activation. CHO-XBP1 luciferase reporter, IRE1-XBP1 UPR activation, luminescence; percent of tunicamycin response, DMSO as zero. activation, % at 20 µM. 330,000 compounds, 0.33% hits. AID 463104;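 active means versus positive control, 20 µM dose yields 30% or more activation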;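 further: 100% = tunicamycin at 10 µg/mL and 0% = DMSO only wells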
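Material: CHO-XBP1 cells stably carrying IRE1-XBP1-driven luciferase reporter | Medium: F12 with 10% serum | Compound dosing: 20 µM single concentration, DMSO 1% | Incubation: Overnight seeding at 37 °C, 6 h compound treatment at 37 °C | Detection: Steady-Glo luminescence read | Read-out basis: % activation of reporter signal versus tunicamycin and DMSO controls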
CHOP inh – inhibitors of CHOP induction in ER stress response. CHO-K1 CHOP-promoter luciferase, tunicamycin-induced, 15-18 h. 220,000 compounds, 3.8% hits. inhibition, % at 10 µM;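 active means compounds that reduced the stress-induced luciferase reporter signal by more than about 70% of percent inhibition, limit read from the data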;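 further: 0% = tunicamycin plus vehicle and 100% = wells without tunicamycin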
CTSL1 counter – counter-screen for PFM18AAP inhibitors: inhibitors of F. hepatica cathepsin L1; 300,000 compounds, 0.49% hits; AID 1906; recombinant F. hepatica cathepsin L1, Z-Leu-Arg-MCA fluorescence; inhibition, % at 5.96 µM;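 active means inhibition above the mean of all tested compounds plus 3 SD, set per screening campaign, cut at about 17% in these data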;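 further: 0% = plate median of test compound wells and 100% = 1 µM Z-Phe-Ala-diazomethylketone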
UCH37 inh – blocks the human deubiquitinase UCH37; purified proteasome/UCH37, Ub-AMC cleavage fluorescence; Q9Y5K5; AID 588478; inhibition, % (test concentration not listed); 330,000 compounds, 0.33% hits;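 active means mean inhibition over replicate wells above about 20%, limit read from the data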;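 further: 0% = compound-free wells with enzyme and 100% = wells lacking proteasome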
Target sequence (Q9Y5K5 whole entry, looked up): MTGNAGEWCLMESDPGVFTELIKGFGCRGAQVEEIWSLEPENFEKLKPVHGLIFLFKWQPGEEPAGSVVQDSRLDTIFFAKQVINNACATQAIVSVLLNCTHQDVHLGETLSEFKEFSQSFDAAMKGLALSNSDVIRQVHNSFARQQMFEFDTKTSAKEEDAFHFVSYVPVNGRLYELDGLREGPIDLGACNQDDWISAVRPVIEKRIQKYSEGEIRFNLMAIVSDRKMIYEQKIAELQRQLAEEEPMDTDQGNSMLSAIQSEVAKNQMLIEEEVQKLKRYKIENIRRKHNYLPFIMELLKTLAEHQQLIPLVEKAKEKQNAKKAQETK
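Schedule: 30 min plus 25 min, room temperature / Material: human UCH37 within purified proteasomes / Technique: AMC fluorescence intensity at 355/460 nm / Buffer or medium: pH 7.4 Tris-HCl (50 mM) with ovalbumin, ATP-MgCl2, DTT / Controls: wells without proteasome as full block, compound-free enzyme plus substrate as uninhibited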
* hit, by the source's call; · = no result shown.

SMILES	UPR CHOP act	XBP1 UPR activ	CHOP inh	CTSL1 counter	UCH37 inh
COc1ccc(-n2nc(C(=O)Nc3ccc(OC)c(OC)c3)c3c4ccccc4n(C)c3c2=O)cc1	2.1	1.3	71.5*	0.7	-2.8
Cc1[nH][nH]c(=O)c1C(c1ccc(-c2ccccc2C(=O)O)o1)c1c(C)[nH][nH]c1=O	·	·	17.8	5.8	24.0*
COCCN=C1OC(=O)N2C(=O)C3=C4[C@@H](C[C@H]5C(=O)N(c6ccccc6)C(=O)[C@H]5[C@H]4[C@@]12Cc1ccccc1)[C@H]1C(=O)N(c2ccccc2)C(=O)[C@H]1[C@H]3C	-2.6	-1.0	2.8	18.1*	2.9
Cc1cccc(C=NNC(=O)CNc2cccc3ccccc23)n1	·	·	·	·	-10.4
O=[N+]([O-])c1cc(C(F)(F)F)ccc1NN=Cc1cc2ccccc2nc1Cl	·	·	·	·	3.0
CCOC(=O)c1c(NC(=O)c2cc(-c3ccc(Cl)s3)nc3ccccc23)sc(C(N)=O)c1C	·	·	21.3	-2.5	-1.3
CC1=CCC(C(=O)O)(C(=O)NN=Cc2cccs2)C(c2ccc(Cl)cc2)C1 (stereo not drawn)	·	·	·	·	3.4
CCOC(=O)/C(C#N)=C/C=C1/C=CC=CN1C	4.0	4.8	-9.6	9.2	20.2*
CC(=NNC(=O)CCn1nnc2ccccc21)c1cccs1	·	·	·	·	4.2
COc1cc(C=Nn2c(-c3cc(C)[nH]n3)n[nH]c2=S)cc(OC)c1O	·	·	·	·	6.1
C/C(=C\c1ccccc1)C(=O)N1CCN(c2cccc(C(F)(F)F)c2)CC1	7.8	0.0	81.9*	-0.1	0.9
CN(C)C=NS(=O)(=O)c1ccc(Cl)c(Cl)c1	·	·	·	·	0.4
CCC(=O)n1nc(NCc2ccccc2OC)nc1NCc1ccccc1OC	-4.0	-5.3	76.1*	-0.3	0.8
CC(CC(=O)Nc1ccc(Br)cc1)=NNC(=O)Cc1csc(N)n1	·	·	·	·	2.6
CC1CCN(Cc2c(C(=O)NN=Cc3ccc(C(C)C)cc3)nnn2-c2nonc2N)CC1	·	·	·	·	0.7
Cc1cccc(C)c1NC(=O)COC(=O)c1ccc(N2CCCC2)c([N+](=O)[O-])c1	0.8	-1.7	80.4*	1.9	6.0
Cc1ccc(NC(=O)COC(=O)c2ccc(=O)n(Cc3ccccc3)n2)cc1F	1.0	-3.6	·	13.0	-1.2
Cc1ccc2nc(-c3ccc(NC(=O)CSc4nc(N)cc(=O)[nH]4)cc3)sc2c1	7.7	3.6	72.6*	3.0	-84.5
CCOc1ccc2nc(NC(=O)CSc3nc4cccnc4n3C)sc2c1	-0.1	-0.8	76.6*	-2.0	2.6
Clc1ccc(-c2nc3ccccc3n2OCc2ccccc2)cc1	-0.3	1.1	80.5*	0.5	1.1
N#Cc1c(N=Cc2ccc(O)c([N+](=O)[O-])c2)sc2c1CCCC2	·	·	·	·	3.9
COc1ccccc1C=NNC(=O)c1csc(C)c1C	·	·	·	·	4.8
O=c1oc2cc(O)ccc2cc1-c1nc2c(s1)CCc1ccccc1-2	·	·	82.8*	2.1	-206.7
COC(=O)c1c(NC(=O)CSc2ncnc3c2cnn3-c2ccccc2Cl)sc2c1CCCC2	-3.1	-2.4	13.5	5.4	2.2
COc1ccc2nc(NC(=O)c3ccc4ncsc4c3)sc2c1	6.4	7.8	90.8*	2.1	-81.7
SMILES	UPR CHOP act	XBP1 UPR activ	CHOP inh	CTSL1 counter	UCH37 inh
CCOc1cc(C=NNc2ncc(F)c(N3CCOCC3)n2)ccc1Oc1nc(Cl)ncc1F	·	·	·	·	3.7
O=C(CNC(=O)c1ccco1)NN=Cc1ccc(C(=O)O)cc1	·	·	·	·	1.7
CCCCSc1nnc(-c2ccccc2)c2ccccc12	0.1	5.3	82.3*	1.4	3.2
OC(CNCCc1ccc(Cl)cc1)COc1ccc2ccccc2c1 (stereo not drawn)	·	·	100.4*	·	4.1
CCc1nc(N2CCC(C)CC2)c2oc3ccccc3c2n1	2.4	-0.1	70.2*	-1.9	-9.2
COc1ccc(Nc2nc(Cl)nc(N3CCN(c4ccc(OC)cc4)CC3)n2)cc1	2.3	-3.5	93.2*	2.5	0.9
C/C(CC(=O)Nc1ccc(OCc2ccccc2)cc1)=N\NC(=O)C(=O)Nc1cccc(C)c1	0.2	2.0	93.9*	-4.2	·
Cc1ccc(C)c(NC(=O)CN(C)C(=O)C2CCN(C(=O)Nc3ccccc3)CC2)c1	-0.2	-2.9	·	17.3*	5.2
CN(C)c1nn(C(=O)Nc2cccc(C(F)(F)F)c2)cc1-c1ccccc1	-1.0	-1.0	89.6*	-1.1	1.4
CCn1c(SCC(=O)NN=Cc2c[nH]c3ccccc23)nnc1-c1ccc(Cl)cc1	·	·	·	·	4.6
CCc1c(C)nc(N2CCN(c3ccccc3)CC2)[nH]c1=O	0.7	0.5	·	-5.7	1.7
